# Laboratory results as given in ChEMBL document CHEMBL4052618, “Design, synthesis, SAR discussion, in vitro and in vivo evaluation of novel selective EGFR modulator to inhibit L858R/T790M double mutants” (Eur J Med Chem, 2017).
# How the values were obtained:
# [1] = molecular target: Epidermal growth factor receptor (Homo sapiens, UniProt P00533, L858R); test: Inhibition of human recombinant cytoplasmic GST-tagged EGFR L858R mutant expressed in baculovirus using TK-substrate-biotin preincubated for 15 mins followed by substrate addition measured after 60 mins by FRET-based Z'-Lyte assay
# [2] = system: A-431; test: Antiproliferative activity against human A431 cells harboring wild-type EGFR; assay type: functional, cell-based
# [3] = Half life in mouse liver microsomes; assay type: ADME, microsome
# [4] = Half life in rat liver microsomes; assay type: ADME, microsome
# [5] = Half life in human hepatocytes; assay type: ADME, cell-based, Hepatocyte
# [6] = Half life in Sprague-Dawley rat at 10 mg/kg, po administered via gavage by LC-MS/MS analysis; assay type: ADME, organism-based; details: in vivo
# In short: (§1)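 Male Sprague-Dawley rats (200-240 g) were dosed either by tail vein at 1 mg/kg in 2% DMSO/20% PEG400/78% buffered saline or by oral gavage at 10 mg/kg in 0.5% methylcellulose. Blood was drawn by orbital sinus puncture at 2 min to 24 h into heparin, and plasma was analysed by LC/MS/MS in SRM mode. Parameters came from non-compartmental analysis.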
# [7] = Tmax in Sprague-Dawley rat at 10 mg/kg, po administered via gavage by LC-MS/MS analysis; assay type: ADME, organism-based; details: in vivo
# In short: (§2)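 Male Sprague-Dawley rats (200-240 g) received 1 mg/kg by tail-vein injection in 2% DMSO, 20% PEG400 and 78% buffered saline, or 10 mg/kg by oral gavage in 0.5% methylcellulose. Orbital sinus blood was drawn into heparinized tubes at 2, 5, 15 and 30 min and at 1, 2, 4, 8, 12 and 24 h, then centrifuged. Plasma was measured by LC/MS/MS in SRM mode, with non-compartmental analysis.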
# [8] = AUC (0 to infinity) in Sprague-Dawley rat at 10 mg/kg, po administered via gavage by LC-MS/MS analysis; assay type: ADME, organism-based; design: dose 10 mg/kg, route oral, time infinity; details: in vivo
# [9] = Half life in Sprague-Dawley rat at 1 mg/kg, iv by LC-MS/MS analysis; assay type: ADME, organism-based; details: in vivo; in short: as §1
# [10] = AUC (0 to 24 hrs) in Sprague-Dawley rat at 1 mg/kg, iv by LC-MS/MS analysis; assay type: ADME, organism-based; design: time < 24 hr, dose 1 mg/kg, route intravenous; details: in vivo
# [11] = Clearance in Sprague-Dawley rat at 1 mg/kg, iv after 24 hrs by LC-MS/MS analysis; assay type: ADME, organism-based; details: in vivo; in short: as §2
# [12] = system: NCI-H1975; test: In vivo anti tumor activity against human NCI-H1975 cells xenografted in nude C.B-17 SCID mouse model assessed as relative tumor volume at 10 mg/kg, ig for 18 days measured twice a week relative to control; assay type: functional
# In short: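 C.B-17 SCID mice received s.c. inoculation of 5 × 10^6 H1975 cells. At 100-150 mm3 they were randomized (n = 9 per group) and dosed intragastrically once daily for 18 days, with PBS as the control. Tumors were measured by caliper twice weekly, with V = length × width²/2. RTV = V/V0, and T/C% = treated mean RTV / control mean RTV × 100.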
# [13] = system: NCI-H1975; test: In vivo anti tumor activity against human NCI-H1975 cells xenografted in nude C.B-17 SCID mouse model assessed as tumor growth inhibition at 10 mg/kg, ig for 18 days measured twice a week relative to control; assay type: functional; details: NCI-H1975, po, 432 h, read-out: TGI
# In short: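 H1975 s.c. xenografts (5 × 10^6 cells) were grown in C.B-17 SCID mice and randomized at 100-150 mm3 (n = 9). Mice were dosed intragastrically once daily for 18 days against a PBS control. TGI% = (TWcontrol − TWtreatment)/TWcontrol × 100, where TW is the mean tumor weight on day 18.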
# [14] = system: Mus musculus; test: Toxicity in nude C.B-17 SCID mouse model xenografted with human NCI-H1975 cells assessed as mortality at 5 to 20 mg/kg, ig for 18 days; assay type: organism-based; details: in vivo, po, 432 h
# In short: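 H1975 xenografts were set up by subcutaneous inoculation of 5 × 10^6 cells into C.B-17 SCID mice. At a mean tumor volume of 100-150 mm3, mice were randomized into groups of n = 9. They were dosed intragastrically once daily for 18 days at 5, 10 or 20 mg/kg, given as 0.1 mL/10 g body weight. The control group received PBS, and tumors were caliper-measured twice weekly.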
# [15] = molecular target: RAC-beta serine/threonine-protein kinase (Homo sapiens) (UniProt P31751); test: Inhibition of AKT2 (unknown origin) at 1 uM relative to control
# [16] = molecular target: AMP-activated protein kinase (AMPK) alpha-1/beta-1/gamma-1 (Homo sapiens) (UniProt P54619+Q9Y478+Q13131); test: Inhibition of AMPK A1/B1/G1 (unknown origin) at 1 uM relative to control; assay type: protein-complex assay
# [17] = molecular target: Cyclin-dependent kinase 1/cyclin B1 (Homo sapiens) (UniProt P06493+P14635); test: Inhibition of CDK1/cyclin B (unknown origin) at 1 uM relative to control; assay type: protein-complex assay
# [18] = molecular target: CDK2/Cyclin A2 (Homo sapiens) (UniProt P24941+P20248); test: Inhibition of CDK2/cyclin A (unknown origin) at 1 uM relative to control; assay type: protein-complex assay
# [19] = molecular target: Casein kinase I isoform alpha (Homo sapiens) (UniProt P48729); test: Inhibition of CSNK1A1 (unknown origin) at 1 uM relative to control
# [20] = molecular target: Casein kinase I isoform epsilon (Homo sapiens) (UniProt P49674); test: Inhibition of CSNK1E (unknown origin) at 1 uM relative to control
# [21] = molecular target: Receptor tyrosine-protein kinase erbB-4 (Homo sapiens) (UniProt Q15303); test: Inhibition of ERBB4 (HER4) (unknown origin) at 1 uM relative to control
# [22] = molecular target: Insulin-like growth factor 1 receptor (Homo sapiens) (UniProt P08069); test: Inhibition of IGF1R (unknown origin) at 1 uM relative to control
# [23] = molecular target: Insulin receptor (Homo sapiens) (UniProt P06213); test: Inhibition of INSR (unknown origin) at 1 uM relative to control
# [24] = molecular target: Tyrosine-protein kinase Lyn (Homo sapiens) (UniProt P07948); test: Inhibition of LYN-B (unknown origin) at 1 uM relative to control
# [25] = molecular target: Mitogen-activated protein kinase kinase kinase 9 (Homo sapiens) (UniProt P80192); test: Inhibition of MAP3K9 (unknown origin) at 1 uM relative to control
# [26] = molecular target: Mitogen-activated protein kinase 1 (Homo sapiens) (UniProt P28482); test: Inhibition of MAPK1 (unknown origin) at 1 uM relative to control
# [27] = molecular target: Protein-tyrosine kinase 6 (Homo sapiens) (UniProt Q13882); test: Inhibition of PTK6 (unknown origin) at 1 uM relative to control
# [28] = molecular target: Rho-associated protein kinase 2 (Homo sapiens) (UniProt O75116); test: Inhibition of ROCK2 (unknown origin) at 1 uM relative to control
# [29] = molecular target: Serine/threonine-protein kinase Sgk1 (Homo sapiens) (UniProt O00141); test: Inhibition of SGK (unknown origin) at 1 uM relative to control
# [30] = molecular target: Leucine-rich repeat serine/threonine-protein kinase 2 (Homo sapiens) (UniProt Q5S007); test: Inhibition of LRRK2 (unknown origin) at 1 uM relative to control
# Chain of Epidermal growth factor receptor (P00533 25-1210 L858R limits assumed): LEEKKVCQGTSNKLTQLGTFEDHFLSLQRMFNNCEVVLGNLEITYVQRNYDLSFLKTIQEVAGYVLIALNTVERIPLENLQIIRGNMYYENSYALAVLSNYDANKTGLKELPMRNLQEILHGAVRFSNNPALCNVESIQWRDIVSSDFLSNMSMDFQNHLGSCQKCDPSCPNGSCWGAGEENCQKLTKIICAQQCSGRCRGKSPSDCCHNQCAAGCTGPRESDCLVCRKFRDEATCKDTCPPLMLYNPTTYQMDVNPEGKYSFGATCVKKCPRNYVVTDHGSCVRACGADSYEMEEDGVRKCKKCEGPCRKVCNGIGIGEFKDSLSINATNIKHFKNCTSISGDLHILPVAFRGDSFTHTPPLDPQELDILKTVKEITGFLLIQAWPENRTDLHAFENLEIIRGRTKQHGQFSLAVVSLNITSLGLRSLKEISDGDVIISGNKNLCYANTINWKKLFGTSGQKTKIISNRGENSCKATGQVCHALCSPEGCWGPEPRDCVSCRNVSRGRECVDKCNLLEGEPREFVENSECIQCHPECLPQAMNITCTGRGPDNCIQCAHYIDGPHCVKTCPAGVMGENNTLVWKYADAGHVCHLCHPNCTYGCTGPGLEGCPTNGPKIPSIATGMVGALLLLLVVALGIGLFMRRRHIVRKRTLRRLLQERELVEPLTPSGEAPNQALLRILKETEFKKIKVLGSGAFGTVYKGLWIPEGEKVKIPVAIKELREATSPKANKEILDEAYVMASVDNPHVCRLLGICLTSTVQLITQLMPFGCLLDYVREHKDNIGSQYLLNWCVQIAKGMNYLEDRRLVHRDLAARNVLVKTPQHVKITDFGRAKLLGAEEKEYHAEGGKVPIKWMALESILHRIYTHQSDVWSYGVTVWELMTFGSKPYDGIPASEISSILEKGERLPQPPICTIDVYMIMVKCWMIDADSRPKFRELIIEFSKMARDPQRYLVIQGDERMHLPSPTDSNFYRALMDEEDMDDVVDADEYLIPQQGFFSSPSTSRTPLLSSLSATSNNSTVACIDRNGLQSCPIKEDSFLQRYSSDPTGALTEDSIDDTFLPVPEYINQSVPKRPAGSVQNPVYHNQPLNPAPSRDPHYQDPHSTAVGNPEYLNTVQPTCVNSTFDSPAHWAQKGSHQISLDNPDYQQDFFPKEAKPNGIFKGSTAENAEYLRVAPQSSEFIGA
# Chain of Protein-tyrosine kinase 6 (Homo sapiens) (Q13882 whole entry, looked up): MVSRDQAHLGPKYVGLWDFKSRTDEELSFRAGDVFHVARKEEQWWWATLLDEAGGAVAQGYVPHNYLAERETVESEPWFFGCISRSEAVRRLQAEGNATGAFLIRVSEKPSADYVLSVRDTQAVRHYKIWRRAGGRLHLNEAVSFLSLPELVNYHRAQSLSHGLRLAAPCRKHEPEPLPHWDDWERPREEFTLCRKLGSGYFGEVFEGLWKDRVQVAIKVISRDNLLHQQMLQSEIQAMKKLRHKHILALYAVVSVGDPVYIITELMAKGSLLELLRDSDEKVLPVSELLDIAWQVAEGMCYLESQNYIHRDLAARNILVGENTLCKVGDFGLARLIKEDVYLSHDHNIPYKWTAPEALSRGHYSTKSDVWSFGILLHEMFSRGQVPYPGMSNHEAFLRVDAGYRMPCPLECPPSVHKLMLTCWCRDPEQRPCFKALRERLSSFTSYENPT
# Chain of Rho-associated protein kinase 2 (Homo sapiens) (O75116 whole entry, looked up): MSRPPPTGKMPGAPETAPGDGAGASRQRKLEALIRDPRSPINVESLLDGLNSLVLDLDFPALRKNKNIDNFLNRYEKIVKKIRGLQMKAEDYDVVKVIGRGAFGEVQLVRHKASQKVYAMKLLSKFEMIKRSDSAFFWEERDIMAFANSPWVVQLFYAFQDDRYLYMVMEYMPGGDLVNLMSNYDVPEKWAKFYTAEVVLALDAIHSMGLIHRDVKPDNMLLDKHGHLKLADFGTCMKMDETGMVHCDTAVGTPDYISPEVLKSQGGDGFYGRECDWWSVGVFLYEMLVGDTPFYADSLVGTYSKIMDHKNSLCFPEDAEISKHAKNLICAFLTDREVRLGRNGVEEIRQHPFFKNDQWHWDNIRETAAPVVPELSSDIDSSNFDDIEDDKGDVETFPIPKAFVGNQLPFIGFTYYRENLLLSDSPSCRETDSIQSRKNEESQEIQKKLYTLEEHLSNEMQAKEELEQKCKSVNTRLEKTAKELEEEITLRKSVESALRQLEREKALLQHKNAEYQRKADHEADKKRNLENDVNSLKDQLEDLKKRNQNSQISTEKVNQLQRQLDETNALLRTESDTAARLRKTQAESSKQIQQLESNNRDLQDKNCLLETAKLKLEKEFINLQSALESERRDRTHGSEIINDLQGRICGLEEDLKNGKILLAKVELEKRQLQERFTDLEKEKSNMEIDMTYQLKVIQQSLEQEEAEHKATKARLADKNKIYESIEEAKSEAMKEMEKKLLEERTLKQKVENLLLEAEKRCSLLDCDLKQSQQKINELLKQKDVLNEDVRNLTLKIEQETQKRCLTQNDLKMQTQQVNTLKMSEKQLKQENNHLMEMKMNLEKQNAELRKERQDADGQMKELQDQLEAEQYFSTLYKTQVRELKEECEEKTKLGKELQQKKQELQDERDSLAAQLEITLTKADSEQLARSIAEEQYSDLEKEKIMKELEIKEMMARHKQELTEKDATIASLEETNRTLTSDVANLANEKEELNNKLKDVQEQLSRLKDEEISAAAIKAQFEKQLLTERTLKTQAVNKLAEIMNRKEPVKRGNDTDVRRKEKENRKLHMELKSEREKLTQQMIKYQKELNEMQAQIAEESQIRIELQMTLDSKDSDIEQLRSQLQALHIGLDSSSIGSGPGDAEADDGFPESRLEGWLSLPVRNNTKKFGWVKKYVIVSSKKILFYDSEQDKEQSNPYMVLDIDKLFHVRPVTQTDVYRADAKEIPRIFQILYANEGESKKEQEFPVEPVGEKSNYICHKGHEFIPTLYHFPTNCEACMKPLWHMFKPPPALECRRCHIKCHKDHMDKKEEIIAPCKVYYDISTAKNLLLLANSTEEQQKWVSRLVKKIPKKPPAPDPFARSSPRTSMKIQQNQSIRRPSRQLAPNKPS
# Chain of Insulin receptor (Homo sapiens) (P06213 28-758 limits assumed): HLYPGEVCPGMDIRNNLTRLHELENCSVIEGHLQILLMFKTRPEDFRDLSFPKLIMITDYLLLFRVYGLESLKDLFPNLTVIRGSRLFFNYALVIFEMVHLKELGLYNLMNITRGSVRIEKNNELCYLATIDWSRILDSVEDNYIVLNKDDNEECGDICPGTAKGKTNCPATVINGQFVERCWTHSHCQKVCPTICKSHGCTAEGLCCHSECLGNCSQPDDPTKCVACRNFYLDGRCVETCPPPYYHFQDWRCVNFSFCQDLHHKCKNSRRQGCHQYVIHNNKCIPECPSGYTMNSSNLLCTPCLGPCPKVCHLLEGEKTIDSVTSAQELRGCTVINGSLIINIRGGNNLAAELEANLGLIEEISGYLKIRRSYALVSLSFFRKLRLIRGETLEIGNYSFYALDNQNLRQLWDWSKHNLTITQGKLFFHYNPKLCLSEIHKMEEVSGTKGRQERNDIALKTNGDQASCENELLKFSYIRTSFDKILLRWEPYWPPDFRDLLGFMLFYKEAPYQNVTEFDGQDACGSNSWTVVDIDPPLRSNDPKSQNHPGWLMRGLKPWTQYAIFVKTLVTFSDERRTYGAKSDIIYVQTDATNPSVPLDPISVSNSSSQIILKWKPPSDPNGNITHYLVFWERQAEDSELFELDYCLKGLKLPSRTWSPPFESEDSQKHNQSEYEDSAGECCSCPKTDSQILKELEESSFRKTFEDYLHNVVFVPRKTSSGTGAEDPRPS
# Chain of Insulin receptor (Homo sapiens) (P06213 763-1382 limits assumed): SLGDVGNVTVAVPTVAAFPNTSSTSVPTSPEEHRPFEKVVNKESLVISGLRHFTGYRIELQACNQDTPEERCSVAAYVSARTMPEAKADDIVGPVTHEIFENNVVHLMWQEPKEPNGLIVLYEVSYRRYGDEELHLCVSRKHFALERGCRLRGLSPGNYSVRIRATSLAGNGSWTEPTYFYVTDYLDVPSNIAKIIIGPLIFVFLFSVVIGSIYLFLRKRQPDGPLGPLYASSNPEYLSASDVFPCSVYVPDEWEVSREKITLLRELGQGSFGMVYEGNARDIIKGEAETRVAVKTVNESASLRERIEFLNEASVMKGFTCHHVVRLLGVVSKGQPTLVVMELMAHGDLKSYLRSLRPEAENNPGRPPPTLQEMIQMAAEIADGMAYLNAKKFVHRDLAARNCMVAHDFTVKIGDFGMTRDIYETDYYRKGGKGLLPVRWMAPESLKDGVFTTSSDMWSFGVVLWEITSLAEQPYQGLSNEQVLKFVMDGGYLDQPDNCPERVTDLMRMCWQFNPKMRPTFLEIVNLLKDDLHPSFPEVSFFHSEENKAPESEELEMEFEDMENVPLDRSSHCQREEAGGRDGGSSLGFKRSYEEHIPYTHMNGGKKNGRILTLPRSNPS
# Chain of Serine/threonine-protein kinase Sgk1 (Homo sapiens) (O00141 whole entry): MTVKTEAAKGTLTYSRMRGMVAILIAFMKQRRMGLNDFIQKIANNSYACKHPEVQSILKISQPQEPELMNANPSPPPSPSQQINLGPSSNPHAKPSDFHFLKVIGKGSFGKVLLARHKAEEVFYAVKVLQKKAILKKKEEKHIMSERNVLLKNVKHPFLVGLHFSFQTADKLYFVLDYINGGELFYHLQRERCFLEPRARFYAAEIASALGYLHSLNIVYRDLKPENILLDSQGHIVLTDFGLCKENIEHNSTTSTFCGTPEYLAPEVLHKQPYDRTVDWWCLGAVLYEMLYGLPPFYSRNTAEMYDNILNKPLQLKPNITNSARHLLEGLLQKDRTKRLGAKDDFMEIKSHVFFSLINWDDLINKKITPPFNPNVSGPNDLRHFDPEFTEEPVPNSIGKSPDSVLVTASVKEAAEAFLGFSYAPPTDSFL
structure (smiles),measurement,setting,value
C=CC(=O)Nc1cc(Nc2nccc(-c3cn4c5c(cccc35)CCC4)n2)c(OC)cc1N(C)CCN(C)C,IC50,[1],5.3 to 6 nM
same,IC50,[2],870 nM
same,half-life,[3],0.198 h
same,half-life,[4],0.77 h
same,half-life,[5],2.31 h
same,half-life,[6],4.1 h
same,Tmax,[7],3.3 h
same,AUC(0-inf),[8],1020 ng·h/mL
same,half-life,[9],4.5 h
same,AUC(0-t) at 24 h,[10],190 ng·h/mL
same,clearance,[11],86.2 mL/min/kg
same,T/C,[12],25.7%
same,inhibition in vivo at 10 mg/kg,[13],83.5%
same,Activity,[14],Non-Toxic
same,inhibition,[15],1%
same,inhibition,[16],7%
same,inhibition,[17],5%
same,inhibition,[18],7%
same,inhibition,[19],-4%
same,inhibition,[20],3%
same,inhibition,[21],78%
same,inhibition,[22],21%
same,inhibition,[23],36%
same,inhibition,[24],15%
same,inhibition,[25],87%
same,inhibition,[26],-3%
same,inhibition,[27],83%
same,inhibition,[28],0%
same,inhibition,[29],10%
same,inhibition,[30],90%
